Measured values: ChEMBL document CHEMBL1149252, “Synthesis and structure-activity relationships of 4-alkynyloxy phenyl sulfanyl, sulfinyl, and sulfonyl alkyl hydroxamates as tumor necrosis factor-alpha converting enzyme and matrix metalloproteinase inhibitors” (J Med Chem, 2004)
pIC50: −log10 of the molar value. Active and inactive are the calls of the source. The calls are words filed in the database; no cut-off is given here.

Assays:
THP-1 = assay: Inhibition of LPS-stimulated TNFalpha production in human THP1 cells at 3 uM by ELISA; format: functional
[1] = biological target: T1, Matrix metalloproteinase-9 (Homo sapiens, UniProt P14780); assay: Inhibition of MMP9 at 10 uM
Summary of the method: (§1)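 Cell-free assay on isolated enzyme (MMP-1, MMP-9, MMP-13 or TACE). Percent inhibition was read at a single 10 μM inhibitor concentration, with samples run in triplicate and the mean reported. Full dose-response curves were generated only where inhibition at 10 μM reached 60%.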

Collagenase 3 [2] = biological target: T2, Collagenase 3 (Homo sapiens, UniProt P45452); assay: Inhibition of MMP13 at 10 uM; summary of the method: as §1
Interstitial collagenase [3] = biological target: T3, Interstitial collagenase (Homo sapiens, UniProt P03956); assay: Inhibition of MMP1 at 10 uM; summary of the method: as §1
Interstitial collagenase [4] = biological target: T3, Interstitial collagenase
Collagenase 3 [5] = biological target: T2, Collagenase 3
[6] = biological target: T4, Disintegrin and metalloproteinase domain-containing protein 17 (Homo sapiens, UniProt P78536)
[7] = biological target: T1, Matrix metalloproteinase-9
[8] = biological target: T4, Disintegrin and metalloproteinase domain-containing protein 17; assay: Inhibition of TACE at 10 uM; summary of the method: as §1
Mus musculus [9] = assay: Inhibition of LPS-stimulated TNFalpha production in mouse model at 10 mg/kg, po at 1 hrs; format: functional
Summary of the method: (§2)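 Mice received the compound orally. LPS was injected 30 min after dosing. Blood was drawn 1 h after LPS, and serum TNF-α was measured by ELISA. Results are expressed as % inhibition of LPS-induced TNF-α.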

Mus musculus [10] = assay: Inhibition of LPS-stimulated TNFalpha production in mouse model at 10 mg/kg, po at 12 hrs; format: functional, organism-based; set-up: dose 10 mg/kg
Mus musculus [11] = assay: Inhibition of LPS-stimulated TNFalpha production in mouse model at 100 mg/kg, po at 12 hrs; format: functional
Mus musculus [12] = assay: Inhibition of LPS-stimulated TNFalpha production in mouse model at 100 mg/kg, po at 1 hrs; format: functional; summary of the method: as §2
Mus musculus [13] = assay: Inhibition of LPS-stimulated TNFalpha production in mouse model at 10 mg/kg, po; format: functional, organism-based; set-up: dose 10 mg/kg; summary of the method: as §2

T1 sequence (P14780 whole entry): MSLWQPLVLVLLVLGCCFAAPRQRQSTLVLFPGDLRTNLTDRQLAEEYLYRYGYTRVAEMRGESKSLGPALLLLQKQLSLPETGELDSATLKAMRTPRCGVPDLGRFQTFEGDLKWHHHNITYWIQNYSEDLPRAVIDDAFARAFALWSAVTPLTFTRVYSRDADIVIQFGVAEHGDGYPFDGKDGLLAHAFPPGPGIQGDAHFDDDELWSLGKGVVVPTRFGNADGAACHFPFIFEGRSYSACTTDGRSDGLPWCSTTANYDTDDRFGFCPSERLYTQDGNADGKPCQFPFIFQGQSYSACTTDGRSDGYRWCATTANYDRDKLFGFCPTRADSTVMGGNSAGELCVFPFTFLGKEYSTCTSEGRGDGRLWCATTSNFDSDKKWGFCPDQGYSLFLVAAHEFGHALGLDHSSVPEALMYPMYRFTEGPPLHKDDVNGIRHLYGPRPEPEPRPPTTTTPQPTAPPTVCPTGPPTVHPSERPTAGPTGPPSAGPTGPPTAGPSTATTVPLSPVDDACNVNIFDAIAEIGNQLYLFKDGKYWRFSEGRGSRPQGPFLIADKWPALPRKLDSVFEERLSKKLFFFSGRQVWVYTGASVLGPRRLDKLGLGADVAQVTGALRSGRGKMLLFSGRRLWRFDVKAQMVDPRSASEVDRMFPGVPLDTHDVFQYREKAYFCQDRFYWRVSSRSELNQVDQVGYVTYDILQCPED
T4 sequence (P78536 whole entry, the tested form may be a part): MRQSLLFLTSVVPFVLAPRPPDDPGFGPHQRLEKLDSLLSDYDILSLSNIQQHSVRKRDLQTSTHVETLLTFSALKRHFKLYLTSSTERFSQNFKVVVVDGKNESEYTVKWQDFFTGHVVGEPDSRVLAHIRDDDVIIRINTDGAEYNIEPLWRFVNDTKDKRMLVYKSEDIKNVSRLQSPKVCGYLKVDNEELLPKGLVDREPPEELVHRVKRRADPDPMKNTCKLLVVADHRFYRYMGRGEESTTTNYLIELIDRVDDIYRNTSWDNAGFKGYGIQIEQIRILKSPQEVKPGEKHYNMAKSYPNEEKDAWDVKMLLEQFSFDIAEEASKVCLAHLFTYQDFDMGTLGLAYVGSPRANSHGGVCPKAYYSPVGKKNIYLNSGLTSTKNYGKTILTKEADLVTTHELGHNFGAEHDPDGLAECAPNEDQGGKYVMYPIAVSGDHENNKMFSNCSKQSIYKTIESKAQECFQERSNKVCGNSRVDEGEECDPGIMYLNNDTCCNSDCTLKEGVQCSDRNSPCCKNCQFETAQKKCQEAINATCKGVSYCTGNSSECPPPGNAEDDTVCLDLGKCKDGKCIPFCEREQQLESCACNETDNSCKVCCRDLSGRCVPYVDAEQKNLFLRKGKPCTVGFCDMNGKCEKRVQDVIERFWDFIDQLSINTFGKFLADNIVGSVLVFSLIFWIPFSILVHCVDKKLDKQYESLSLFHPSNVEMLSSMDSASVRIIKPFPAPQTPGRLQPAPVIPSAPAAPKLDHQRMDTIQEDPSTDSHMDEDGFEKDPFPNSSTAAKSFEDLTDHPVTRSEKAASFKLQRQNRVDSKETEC
T3 sequence (P03956 whole entry): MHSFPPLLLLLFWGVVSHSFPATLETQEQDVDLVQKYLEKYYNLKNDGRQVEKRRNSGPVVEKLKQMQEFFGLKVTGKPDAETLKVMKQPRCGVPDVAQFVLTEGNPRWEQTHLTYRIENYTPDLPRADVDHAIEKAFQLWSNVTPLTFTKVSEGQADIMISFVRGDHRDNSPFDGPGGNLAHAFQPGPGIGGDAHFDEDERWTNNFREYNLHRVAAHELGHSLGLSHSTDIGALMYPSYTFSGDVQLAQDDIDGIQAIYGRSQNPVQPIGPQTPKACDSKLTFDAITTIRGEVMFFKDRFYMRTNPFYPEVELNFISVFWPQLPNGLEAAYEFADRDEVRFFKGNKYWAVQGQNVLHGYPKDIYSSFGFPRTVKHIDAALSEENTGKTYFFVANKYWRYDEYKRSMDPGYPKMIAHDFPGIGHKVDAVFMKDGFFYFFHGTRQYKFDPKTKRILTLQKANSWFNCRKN

| Compound | pIC50 (Interstitial collagenase [4]) | pIC50 (Collagenase 3 [5]) | pIC50 [6] | pIC50 [7] | inhibition at 3 µM (THP-1) | further results |
| --- | --- | --- | --- | --- | --- | --- |
| CCCCCC#CCOc1ccc(S(=O)(=O)C2(C(=O)NO)CCN(Cc3ccc(Br)cc3)CC2)cc1 |  |  |  |  | 0% | inhibition [1]: 59%; inhibition (Collagenase 3 [2]): 60%; inhibition (Interstitial collagenase [3]): 33% |
| CC#CCOc1ccc(S(=O)(=O)C(C(=O)NO)c2ccccc2)cc1 (configuration not stated) | 5.34 | 7.17 | 7.03 | 6.91 | 68% |  |
| CC#CCOc1ccc(SC(C(=O)NO)C2CCCCC2)cc1 (configuration not stated) | < 5.00 | 5.70 |  | 5.52 | 5% |  |
| COc1ccc(S(=O)(=O)C2(C(=O)NO)CCN(Cc3ccc(Br)cc3)CC2)cc1 |  |  |  |  | 0% |  |
| CC#CCOc1ccc(SC(C(=O)NO)C(C)C)cc1 (configuration not stated) | < 5.00 | < 5.00 |  | < 5.00 | 13% |  |
| CC#CCOc1ccc(SC(C(=O)NO)c2ccc(OC)cc2)cc1 (configuration not stated) | < 5.00 | < 5.00 |  | < 5.00 | 3% |  |
| CC#CCOc1ccc([S@@](=O)[C@H](C(=O)NO)c2ccccc2)cc1 | < 5.00 | < 5.00 | 7.13 | < 5.00 | 4% |  |
| CC#CCOc1ccc(SC(C(=O)NO)c2ccccc2)cc1 (configuration not stated) | < 5.00 | < 5.00 |  | < 5.00 | 14% |  |
| CCC#CCOc1ccc(S(=O)(=O)C2(C(=O)NO)CCN(Cc3ccc(Br)cc3)CC2)cc1 |  |  |  |  | 0% | inhibition [1]: 41%; inhibition (Collagenase 3 [2]): 40%; inhibition (Interstitial collagenase [3]): 51% |
| CC#CCOc1ccc([S+]([O-])C(C(=O)NO)c2ccccc2)cc1 (single isomer, unassigned) | < 5.00 | < 5.00 |  | < 5.00 | 74% |  |
| CC#CCOc1ccc(SC2(C(=O)NO)CCN(C(=O)OC(C)(C)C)CC2)cc1 |  |  |  |  | 0% | inhibition [8]: 38%; inhibition [1]: 25%; inhibition (Interstitial collagenase [3]): 24% |
| CC#CCOc1ccc(S(=O)(=O)C(C(=O)NO)c2ccc(OC)cc2)cc1 (configuration not stated) | < 5.00 | 5.43 | 6.70 | < 5.00 |  |  |
| CC#CCOc1ccc([S@@+]([O-])[C@H](C(=O)NO)C(C)C)cc1 | 5.19 |  |  | 6.40 |  |  |
| CCCCCC[C@@H](C(=O)NO)[S@@+]([O-])c1ccc(OC)cc1 (relative stereo) | 5.82 | 7.74 | 6.43 | 6.83 |  |  |
| CCCCCC[C@@H](C(=O)NO)[S@+]([O-])c1ccc(OC)cc1 (relative stereo) | 5.94 | 7.14 | 7.52 | 6.73 |  |  |
| CC#CCOc1ccc(S(=O)(=O)C(C(=O)NO)C(C)C)cc1 (configuration not stated) | 5.29 | 6.97 |  | 5.90 |  |  |
| CC#CCOc1ccc(S(=O)(=O)N2CCSC(C)(C)[C@@H]2C(=O)NO)cc1 |  |  |  |  |  | inhibition in vivo at 10 mg/kg (Mus musculus [9]): 80%; Activity (Mus musculus [10]): inactive |
| CC#CCOc1ccc(S(=O)(=O)C(C(=O)NO)C2CC[S+]([O-])CC2)cc1 (configuration not stated) | < 5.00 | < 5.00 | 7.41 | < 5.00 | 14% |  |
| CC#CCOc1ccc(S(=O)(=O)C(C(=O)NO)C2CCN(C(=O)C3CC3)CC2)cc1 (configuration not stated) | < 5.00 | < 5.00 | 7.27 | < 5.00 | 71% |  |
| CC#CCOc1ccc(S(=O)(=O)C2(C(=O)NO)CCN(Cc3ccc(Cl)cc3)CC2)cc1 |  |  |  |  | 66% | inhibition [1]: 52%; inhibition (Collagenase 3 [2]): 56%; inhibition (Interstitial collagenase [3]): 52%; inhibition in vivo at 100 mg/kg (Mus musculus [11]): 23%; inhibition in vivo at 100 mg/kg (Mus musculus [12]): 61%; Activity (Mus musculus [13]): inactive |
| CC#CCOc1ccc([S+]([O-])C(C(=O)NO)c2ccc(OC)cc2)cc1 (single isomer, unassigned) | < 5.00 | < 5.00 | 7.77 | < 5.00 |  |  |
| O=C(NO)C1(S(=O)(=O)c2ccc(OCC#CCN3CCOCC3)cc2)CCN(Cc2ccc(Br)cc2)CC1 |  |  |  |  | 0% | inhibition [1]: 20%; inhibition (Collagenase 3 [2]): 63%; inhibition (Interstitial collagenase [3]): 16% |
| CCCCCCC(Sc1ccc(OC)cc1)C(=O)NO (configuration not stated) |  |  |  |  |  | inhibition [1]: 67%; inhibition (Collagenase 3 [2]): 55%; inhibition (Interstitial collagenase [3]): 9% |
| CC#CCOc1ccc(S(=O)(=O)C(C(=O)NO)C2CCSCC2)cc1 (configuration not stated) | < 5.00 | < 5.00 | 6.95 | < 5.00 | 15% |  |
| CC#CCOc1ccc([S@@](=O)[C@H](C(=O)NO)c2ccc(OC)cc2)cc1 | < 5.00 | < 5.00 | 7.32 | < 5.00 | 12% |  |
| CC#CCOc1ccc(SC2(C(=O)OCC)CCN(C(=O)OC(C)(C)C)CC2)cc1 |  |  |  |  | 0% | inhibition [8]: 67%; inhibition [1]: 21%; inhibition (Collagenase 3 [2]): 32%; inhibition (Interstitial collagenase [3]): 26% |
| CC#CCOc1ccc(S(=O)(=O)C2(C(=O)NO)CCN(Cc3ccc(OC)cc3)CC2)cc1 |  |  |  |  |  | inhibition in vivo at 100 mg/kg (Mus musculus [11]): 24%; inhibition in vivo at 100 mg/kg (Mus musculus [12]): 91%; Activity (Mus musculus [13]): inactive |

Continued, in another order:

| pIC50 (Interstitial collagenase [4]) | pIC50 (Collagenase 3 [5]) | pIC50 [6] | pIC50 [7] | Compound | inhibition at 3 µM (THP-1) | further results |
| --- | --- | --- | --- | --- | --- | --- |
| 7.02 | 8.15 | 7.16 | 7.74 | C#CCOc1ccc(S(=O)(=O)C2(C(=O)NO)CCN(Cc3ccccc3)CC2)cc1 | 0% |  |
| < 5.00 |  |  |  | CC#CCOc1ccc(SC(CCCCCC)C(=O)NO)cc1 (configuration not stated) | 5% |  |
| 5.58 |  |  |  | CC#CCOc1ccc(S(=O)(=O)C2(C(=O)NO)CCN(Cc3ccccc3)CC2)cc1 |  |  |
|  | 8.52 |  | 8.22 | C#CCOc1ccc(S(=O)(=O)C2(C(=O)NO)CCN(Cc3ccc(Br)cc3)CC2)cc1 | 7% |  |
| 5.47 |  |  |  | CC#CCOc1ccc(S(=O)(=O)C2(C(=O)NO)CCN(Cc3ccc(Br)cc3)CC2)cc1 |  |  |
| < 5.00 | < 5.00 | 6.63 | < 5.00 | CC#CCOc1ccc(S(=O)(=O)C(C(=O)NO)C2CCN(C(=O)c3ccccc3)CC2)cc1 (configuration not stated) | 28% |  |
| < 5.00 | 6.30 | 7.12 | 5.60 | CC#CCOc1ccc(S(=O)(=O)C(CCCCCC)C(=O)NO)cc1 (configuration not stated) | 6% |  |
|  |  | 7.10 |  | CC#CCOc1ccc(S(=O)(=O)C2(C(=O)NO)CCN(CC)CC2)cc1 | 35% | inhibition [1]: 31%; inhibition (Interstitial collagenase [3]): 44% |
| < 5.00 |  |  | < 5.00 | CC#CCOc1ccc(S(=O)(=O)C(C(=O)NO)C2CCCCC2)cc1 (configuration not stated) |  |  |
| < 5.00 | < 5.00 | 6.92 | < 5.00 | CC#CCOc1ccc(S(=O)(=O)C(C(=O)NO)C2CCN(C(C)=O)CC2)cc1 (configuration not stated) | 31% |  |
| < 5.00 | < 5.00 |  | < 5.00 | CC#CCOc1ccc(S(=O)(=O)C(C(=O)NO)C2CCNCC2)cc1 (configuration not stated) |  |  |
| < 5.00 | < 5.00 |  | < 5.00 | CC#CCOc1ccc(S(=O)(=O)C(C(=O)NO)C2CCOCC2)cc1 (configuration not stated) |  |  |
| 5.40 | 8.30 | 7.14 | 8.00 | CCCCOc1ccc(S(=O)(=O)C2(C(=O)NO)CCN(Cc3ccc(Br)cc3)CC2)cc1 | 6% |  |
| 5.49 | 6.82 | 7.92 | 6.00 | CC#CCOc1ccc([S@+]([O-])[C@H](CCCCCC)C(=O)NO)cc1 | 35% |  |
| 5.52 | 6.05 | 8.40 | 5.82 | CC#CCOc1ccc([S@@+]([O-])[C@@H](CCCCCC)C(=O)NO)cc1 | 67% |  |
